Experimental data from ChEMBL document CHEMBL1158424, “Design, synthesis and biological investigation of certain pyrazole-3-carboxylic acid derivatives as novel carriers for nitric oxide” (Bioorg Med Chem, 2009).
Converted amounts (≈) assume the structure as drawn. The source made the active and inactive calls. The calls are words filed in the database; no cut-off is given here.

system: Pseudomonas aeruginosa; assay: Antibacterial activity against Pseudomonas aeruginosa after 24 hrs by agar cup diffusion method; format: functional; conditions: not given
How it was run: (§1)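 Nutrient agar seeded with culture, poured 3–4 mm; six 10 mm cups per plate, one as DMF solvent control. Compounds dissolved in DMF (stock 1 mg/mL), two-fold serial dilutions 32–512 µg/mL, 0.1 mL per cup. Incubation 24 h at 37 °C; inhibition zone diameter read in mm. MIC taken as intercept of log concentration versus zone diameter plot; ciprofloxacin reference.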

Row | Compound | MIC
1 | O=C(c1ccccc1)c1c(C(=O)N2CCN(C(=O)CCl)CC2)nn(-c2ccccc2)c1-c1ccccc1 | 61.5 µg/mL (≈ 120 µM)
2 | O=C(O)c1cn(C2CC2)c2cc(N3CCNCC3)c(F)cc2c1=O [CIPROFLOXACIN] | 30.8 µg/mL (≈ 93 µM)

The remaining compounds from weak to strong by MIC, led by results:

Row | MIC | Compound
3 | 27.2 µg/mL (≈ 54.4 µM) | C/C(=N\O)c1ccc(NC(=O)c2nn(-c3ccccc3)c(-c3ccccc3)c2C(=O)c2ccccc2)cc1
4 | 23.3 µg/mL (≈ 37.9 µM) | O=C(Nc1ccc(S(=O)(=O)Nc2ncccn2)cc1)c1nn(-c2ccccc2)c(-c2ccccc2)c1/C(=N/O)c1ccccc1
5 | 1.29 µg/mL (≈ 3.13 µM) | O=C(OCCO)c1nn(-c2ccccc2)c(-c2ccccc2)c1C(=O)c1ccccc1

system: not listed separately; assay: Nitric oxide release in phosphate buffer at pH 7.4 after 1 hr by Griess diazotization reaction method in presence of L-cysteine; set-up: concentration or dose not given beside the values; conditions: not given
How it was run: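 Incubation in pH 7.4 phosphate buffer with L-cysteine for 1 h at 37 °C. Then 1 mL of mixture treated with Griess reagent (sulfanilamide, N-naphthylethylenediamine, phosphoric acid); absorbance read at 540 nm after 25 min. Nitrite quantified against sodium nitrite standard curve; % release = found/theoretical NO × 100.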

Row | Compound | Activity
6 | C/C(=N\O)c1ccc(NC(=O)c2nn(-c3ccccc3)c(-c3ccccc3)c2C(=O)c2ccccc2)cc1 | 11.6%
7 | O=C(Nc1ccc(S(=O)(=O)Nc2ncccn2)cc1)c1nn(-c2ccccc2)c(-c2ccccc2)c1/C(=N/O)c1ccccc1 | 7.4%

system: Escherichia coli; assay: Antibacterial activity against Escherichia coli C-600 after 24 hrs by agar cup diffusion method; format: functional; conditions: C-600, 24 h; how it was run: as §1

Row | Compound | MIC
8 | O=C(c1ccccc1)c1c(C(=O)N2CCN(C(=O)CCl)CC2)nn(-c2ccccc2)c1-c1ccccc1 | 1.37 µg/mL (≈ 2.67 µM)
9 | O=C(O)c1cn(C2CC2)c2cc(N3CCNCC3)c(F)cc2c1=O [CIPROFLOXACIN] | 1.2 µg/mL (≈ 3.62 µM)

Other lines, results leading:

Row | MIC | Compound
10 | 1.62 µg/mL (≈ 3.24 µM) | C/C(=N\O)c1ccc(NC(=O)c2nn(-c3ccccc3)c(-c3ccccc3)c2C(=O)c2ccccc2)cc1
11 | 30.9 µg/mL (≈ 50.1 µM) | O=C(Nc1ccc(S(=O)(=O)Nc2ncccn2)cc1)c1nn(-c2ccccc2)c(-c2ccccc2)c1/C(=N/O)c1ccccc1
12 | 7.95 µg/mL (≈ 19.3 µM) | O=C(OCCO)c1nn(-c2ccccc2)c(-c2ccccc2)c1C(=O)c1ccccc1

system: Bacillus subtilis; assay: Antibacterial activity against Bacillus subtilis after 24 hrs by agar cup diffusion method; format: functional; conditions: not given; how it was run: as §1

Row | Compound | MIC
13 | O=C(c1ccccc1)c1c(C(=O)N2CCN(C(=O)CCl)CC2)nn(-c2ccccc2)c1-c1ccccc1 | 11.2 µg/mL (≈ 21.8 µM)
14 | O=C(O)c1cn(C2CC2)c2cc(N3CCNCC3)c(F)cc2c1=O [CIPROFLOXACIN] | 0.61 µg/mL (≈ 1.84 µM)

The remaining lines, values ahead:

Row | MIC | Compound
15 | 90.4 µg/mL (≈ 181 µM) | C/C(=N\O)c1ccc(NC(=O)c2nn(-c3ccccc3)c(-c3ccccc3)c2C(=O)c2ccccc2)cc1
16 | 54.7 µg/mL (≈ 88.8 µM) | O=C(Nc1ccc(S(=O)(=O)Nc2ncccn2)cc1)c1nn(-c2ccccc2)c(-c2ccccc2)c1/C(=N/O)c1ccccc1
17 | 3.88 µg/mL (≈ 9.41 µM) | O=C(OCCO)c1nn(-c2ccccc2)c(-c2ccccc2)c1C(=O)c1ccccc1

system: Staphylococcus aureus; assay: Antibacterial activity against Staphylococcus aureus NCTC 6571 after 24 hrs by agar cup diffusion method; format: functional; conditions: not given; how it was run: as §1

Row | MIC | Compound
18 | inactive | O=C(c1ccccc1)c1c(C(=O)N2CCN(C(=O)CCl)CC2)nn(-c2ccccc2)c1-c1ccccc1
19 | inactive | C/C(=N\O)c1ccc(NC(=O)c2nn(-c3ccccc3)c(-c3ccccc3)c2C(=O)c2ccccc2)cc1
20 | inactive | O=C(Nc1ccc(S(=O)(=O)Nc2ncccn2)cc1)c1nn(-c2ccccc2)c(-c2ccccc2)c1/C(=N/O)c1ccccc1
21 | inactive | O=C(OCCO)c1nn(-c2ccccc2)c(-c2ccccc2)c1C(=O)c1ccccc1

same assay, conditions: NCTC 6571, 24 h

Row | MIC | Compound
22 | 52.4 µg/mL (≈ 158 µM) | O=C(O)c1cn(C2CC2)c2cc(N3CCNCC3)c(F)cc2c1=O [CIPROFLOXACIN]

system: Rattus norvegicus; assay: Antiinflammatory activity in albino rat assessed as inhibition of carrageenan-induced paw edema at 100 mg/kg, po administered 30 mins prior to carrageenan challenge measured after 1 hr; format: functional; conditions: not given
How it was run: (§2)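 Male albino rats, 140–150 g, groups of 5, acclimatized 3 days, water only on the last day. Oral dosing in carboxymethylcellulose vehicle 30 min before subplantar 1% carrageenan (0.1 mL) into one hind paw; contralateral paw given saline. Paw thickness by digital plethysmometer at 0–5 h. Percent inhibition from difference between paws, treated versus vehicle control; indomethacin reference; mean ± SEM.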

Row | Compound | inhibition in vivo at 100 mg/kg
23 | C/C(=N\O)c1ccc(NC(=O)c2nn(-c3ccccc3)c(-c3ccccc3)c2C(=O)c2ccccc2)cc1 | 16.4%
24 | O=C(Nc1ccc(S(=O)(=O)Nc2ncccn2)cc1)c1nn(-c2ccccc2)c(-c2ccccc2)c1/C(=N/O)c1ccccc1 | 16.4%
25 | O=C(OCCO)c1nn(-c2ccccc2)c(-c2ccccc2)c1C(=O)c1ccccc1 | 19.7%

system: Rattus norvegicus; assay: Antiinflammatory activity in albino rat assessed as inhibition of carrageenan-induced paw edema at 100 mg/kg, po administered 30 mins prior to carrageenan challenge measured after 2 hrs; format: functional; conditions: not given; how it was run: as §2

Row | Compound | inhibition in vivo at 100 mg/kg
26 | C/C(=N\O)c1ccc(NC(=O)c2nn(-c3ccccc3)c(-c3ccccc3)c2C(=O)c2ccccc2)cc1 | 33.3%
27 | O=C(Nc1ccc(S(=O)(=O)Nc2ncccn2)cc1)c1nn(-c2ccccc2)c(-c2ccccc2)c1/C(=N/O)c1ccccc1 | 26.7%
28 | O=C(OCCO)c1nn(-c2ccccc2)c(-c2ccccc2)c1C(=O)c1ccccc1 | 51.5%

system: Rattus norvegicus; assay: Antiinflammatory activity in albino rat assessed as inhibition of carrageenan-induced paw edema at 100 mg/kg, po administered 30 mins prior to carrageenan challenge measured after 3 hrs; format: functional; conditions: not given; how it was run: as §2

Row | Compound | inhibition in vivo at 100 mg/kg
29 | C/C(=N\O)c1ccc(NC(=O)c2nn(-c3ccccc3)c(-c3ccccc3)c2C(=O)c2ccccc2)cc1 | 33.3%
30 | O=C(Nc1ccc(S(=O)(=O)Nc2ncccn2)cc1)c1nn(-c2ccccc2)c(-c2ccccc2)c1/C(=N/O)c1ccccc1 | 31.7%
31 | O=C(OCCO)c1nn(-c2ccccc2)c(-c2ccccc2)c1C(=O)c1ccccc1 | 66.4%

system: Rattus norvegicus; assay: Antiinflammatory activity in albino rat assessed as inhibition of carrageenan-induced paw edema at 100 mg/kg, po administered 30 mins prior to carrageenan challenge measured after 4 hrs; format: functional; conditions: not given; how it was run: as §2

Row | Compound | inhibition in vivo at 100 mg/kg
32 | C/C(=N\O)c1ccc(NC(=O)c2nn(-c3ccccc3)c(-c3ccccc3)c2C(=O)c2ccccc2)cc1 | 51.5%
33 | O=C(Nc1ccc(S(=O)(=O)Nc2ncccn2)cc1)c1nn(-c2ccccc2)c(-c2ccccc2)c1/C(=N/O)c1ccccc1 | 51.5%
34 | O=C(OCCO)c1nn(-c2ccccc2)c(-c2ccccc2)c1C(=O)c1ccccc1 | 68.6%

system: Rattus norvegicus; assay: Antiinflammatory activity in albino rat assessed as inhibition of carrageenan-induced paw edema at 100 mg/kg, po administered 30 mins prior to carrageenan challenge measured after 5 hrs; format: functional; conditions: not given; how it was run: as §2

Row | Compound | inhibition in vivo at 100 mg/kg
35 | C/C(=N\O)c1ccc(NC(=O)c2nn(-c3ccccc3)c(-c3ccccc3)c2C(=O)c2ccccc2)cc1 | 62.3%
36 | O=C(Nc1ccc(S(=O)(=O)Nc2ncccn2)cc1)c1nn(-c2ccccc2)c(-c2ccccc2)c1/C(=N/O)c1ccccc1 | 56.5%
37 | O=C(OCCO)c1nn(-c2ccccc2)c(-c2ccccc2)c1C(=O)c1ccccc1 | 71.7%

system: Rattus norvegicus; assay: Gastrointestinal toxicity in albino rat assessed as ulcer index at 100 mg/kg, po; format: organism-based; set-up: dose 100 mg/kg, route oral; conditions: in vivo
How it was run: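 Rats from the paw edema study killed by ether overdose; stomachs removed, opened and examined for visible lesions. Each lesion scored 0–5 by length (0 none, 1 petechiae, 2 <1 mm, 3 1–2 mm, 4 2–4 mm, 5 >4 mm erosions). Scores summed per rat; group ulcer index is the mean lesion score.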

Row | Compound | UI
38 | C/C(=N\O)c1ccc(NC(=O)c2nn(-c3ccccc3)c(-c3ccccc3)c2C(=O)c2ccccc2)cc1 | 4
39 | O=C(Nc1ccc(S(=O)(=O)Nc2ncccn2)cc1)c1nn(-c2ccccc2)c(-c2ccccc2)c1/C(=N/O)c1ccccc1 | 7.6
40 | O=C(OCCO)c1nn(-c2ccccc2)c(-c2ccccc2)c1C(=O)c1ccccc1 | 9
